# GASC1 inh: blocks human GASC-1 (KDM4C) demethylase activity; GST-KDM4C 2-372, H3K9me3 peptide, LANCE TR-FRET; inhibition, % at 12.5 µM; AID 720574; 0.15% of 96,000 active;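 active means mean replicate inhibition above about 25%, with at least 55% of replicates also reaching it, limit read from the data, passing the limit was not always enough; inconclusive means only one of those two conditions met; inactive means neither condition met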
#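 System: N-terminal GST-fused human GASC-1 (KDM4C) fragment, residues 2-372 / Amount: 10 nM GST-KDM4C in enzyme reaction / Also added: H3K9me3 peptide with Fe(II)/2OG / Times: 30 min demethylation and 1 h detection at room temperature / Signal: LANCE TR-FRET / Read-out basis: Fall in 671/618 emission ratio as inhibition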
# Tcruzi prolif: T. cruzi proliferation inhibition. T. cruzi beta-gal in NIH3T3, GalScreen luminescence, 90 h. inhibition, % at 8.34 µM. 5.9% of 77,000 active. AID 624255;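 active means mean inhibition above about 93%, with at least 55% of replicates each passing it, limit read from the data, passing the limit was not always enough; inconclusive means only one of those two conditions holds; inactive means neither condition holds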
# IDH1 R132H inh: IDH1 R132H (human) inhibition; 0.18% of 70,000 active; AID 624101; IDH1 R132H reductase, diaphorase/resazurin fluorescence, 60 min; inhibition, % at 10 µM; in the data active means inhibition above about 34%; inconclusive means no clear call, values can overlap the other calls; inactive means below about 11%;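 further: 0% = DMSO and 100% = no enzyme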
# Target sequence (O75874 whole entry R132H): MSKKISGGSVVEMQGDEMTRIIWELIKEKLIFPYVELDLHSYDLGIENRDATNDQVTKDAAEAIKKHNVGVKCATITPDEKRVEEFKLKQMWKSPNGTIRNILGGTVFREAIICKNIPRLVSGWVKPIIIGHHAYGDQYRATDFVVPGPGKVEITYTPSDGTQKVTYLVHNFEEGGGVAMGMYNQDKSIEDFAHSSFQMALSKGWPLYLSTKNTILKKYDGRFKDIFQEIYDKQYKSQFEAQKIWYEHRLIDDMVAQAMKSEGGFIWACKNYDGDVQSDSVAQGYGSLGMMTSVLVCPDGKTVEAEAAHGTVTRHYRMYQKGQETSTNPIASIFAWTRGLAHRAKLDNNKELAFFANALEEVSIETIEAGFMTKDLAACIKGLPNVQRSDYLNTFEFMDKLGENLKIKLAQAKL
# Pf Dd2 growth: inhibitors of Plasmodium falciparum Dd2 growth | P. falciparum Dd2 growth, SYBR Green, 72 h; hits give low values | activity change, % at 10 µM | 2.3% of 94,000 active; in the data active means activity change below about -80%; inconclusive means no clear call, values can overlap the other calls
# Starred values were filed as active, the others as inactive; u = inconclusive; x = no result shown; ! = not active in a repeat. In the library only some 5.8% were active in any assay of this set; here they are far more common.
SMILES,GASC1 inh,Tcruzi prolif,IDH1 R132H inh,Pf Dd2 growth
C[C@@H]1CN([C@@H](C)CO)C(=O)c2cccc(NC(=O)CCCCCC(=O)Nc3ccccc3N)c2O[C@@H]1CN(C)S(=O)(=O)c1cccs1,-1,x,0,-92*
O=C(N/N=C/c1ccc(C(F)(F)F)cc1)c1ccccc1O,x,x,0,x
C[C@@H]1CCCCO[C@H](CN(C)C(=O)Nc2cccc3ccccc23)[C@@H](C)CN([C@@H](C)CO)C(=O)c2cc(NS(=O)(=O)c3ccccc3)ccc2O1,0,x,1,-88*
C[C@@H]1CCCCO[C@H](CN(C)C(=O)Nc2ccc(C(F)(F)F)cc2)[C@@H](C)CN([C@@H](C)CO)C(=O)c2cc(NS(=O)(=O)c3ccc(F)cc3)ccc2O1,0,78,2,-84*
COc1ccc(NC(=O)Nc2ccc3c(c2)C(=O)N([C@@H](C)CO)C[C@@H](C)[C@@H](CN(C)Cc2ccc(C(F)(F)F)cc2)OCCCC[C@@H](C)O3)cc1,0,78,0,-83*
COc1ccccc1S(=O)(=O)N(C)C[C@@H]1OCc2ccccc2-c2c(n(C)c3ccccc23)C(=O)N([C@H](C)CO)C[C@@H]1C,-1,82,x,-94*
COCc1nc2ccccc2n1CCOc1ccc(Cl)cc1Cl,x,x,0,x
COc1ccc2c3c([nH]c2c1)[C@H](CO)N(Cc1cc(F)ccc1F)CC31CCN(C(C)=O)CC1,-2,x,x,-90*
CN(C)CC(=O)N1[C@@H]2c3ccc(-c4cccc(F)c4)c(=O)n3C[C@@H]2[C@@H](CO)[C@@H]1C(=O)NC1CCC1,0,65,x,7
C[C@H](CO)N1C[C@H](C)[C@@H](CN(C)Cc2ccncc2)Oc2c(NC(=O)c3nc4ccccc4s3)cccc2C1=O,-3,x,35*,-55
Cc1ccc(OCC(O)CNc2ccc(Br)c(C(F)(F)F)c2)cc1C (centres undefined),x,x,1,x
C[C@H](CO)N1C[C@H](C)[C@@H](CN(C)C(=O)Nc2cccc3ccccc23)OCCCC[C@H](C)Oc2ccc(NS(=O)(=O)c3ccc(Cl)cc3)cc2C1=O,-2,91,x,-43
Cc1ccc(S(=O)(=O)N(C)C[C@@H]2OCCCC[C@@H](C)Oc3ccc(NC(=O)Nc4cccc5ccccc45)cc3C(=O)N([C@@H](C)CO)C[C@@H]2C)cc1,2,x,x,-82*
C[C@@H]1CN([C@@H](C)CO)C(=O)Cc2cc(NC(=O)Nc3cccc4ccccc34)ccc2O[C@@H]1CN(C)CC1CC1,-1,36,1,-85*
O=C(CCCC(=O)Nc1ccc2ccccc2c1)Nc1ccc2ccccc2c1,x,x,0,x
O=C(Cn1cnc([N+](=O)[O-])n1)Nc1ccc(N2CCOCC2)c(Cl)c1,x,x,0,x
COc1cc(C2c3cc(O[C@@H]4O[C@H](CO)[C@@H](O)[C@H](O)[C@H]4O)c(OC)cc3CC(CO)C2CO)ccc1O (some centres undefined),x,x,0,x
C[C@@H]1CN([C@@H](C)CO)C(=O)c2ccccc2-c2ccccc2CO[C@@H]1CN(C)Cc1cccc(C(F)(F)F)c1,0,x,x,-82*
Cc1ccccc1S(=O)(=O)N1[C@H](C#N)[C@@H](c2ccc(C#CC3CC3)cc2)[C@@H]1CO,0,74,x,-85*
COC(=O)C(CC(=O)c1ccc(Cl)cc1)c1cc(=O)oc2cc(OC)ccc12 (centres undefined),x,x,-1,x
C[C@H]1CN([C@@H](C)CO)C(=O)c2ccccc2-c2ccccc2CO[C@H]1CN(C)Cc1ccc(Oc2ccccc2)cc1,-2,x,x,-87*
C[C@H]1CN([C@@H](C)CO)C(=O)c2cccc(NS(=O)(=O)c3ccc(F)cc3)c2O[C@H]1CN(C)Cc1ccc(C(=O)Nc2ccccc2N)cc1,1,x,x,-88*
COc1ccc2c3c([nH]c2c1)[C@H](CO)N(S(=O)(=O)c1ccc(C)cc1)CC31CCN(C(=O)Cc2cccnc2)CC1,x,x,x,-86*
COc1cc(/C(C)=C/C(C)(O)C(C)O)oc(=O)c1C (centres undefined),x,x,0,x
C[C@H]1CN([C@@H](C)CO)C(=O)c2cc(C#CCc3ccccc3)cnc2O[C@H]1CN(C)CC1CC1,-1,57,-1,-57
SMILES,GASC1 inh,Tcruzi prolif,IDH1 R132H inh,Pf Dd2 growth
C[C@H]1CCCCO[C@H](CN(C)Cc2ccc(C(F)(F)F)cc2)[C@@H](C)CN([C@@H](C)CO)C(=O)c2cc(NC(=O)CCCN(C)C)ccc2O1,4,61,x,-86*
CN1c2ccc(C3=CCCCC3)cc2[C@@H]2[C@@H](CCN2S(=O)(=O)c2ccc(F)cc2)[C@H]1CO,0,71,x,-14
C[C@@H]1CN([C@H](C)CO)C(=O)c2cc(NC(=O)CCC(F)(F)F)ccc2O[C@@H]1CN(C)Cc1ccc(C(=O)Nc2ccccc2N)cc1,-1,70,x,-65
C[C@@H]1CN([C@@H](C)CO)C(=O)Cc2cc(NC(=O)Cc3cn(C)c4ccccc34)ccc2O[C@H]1CN(C)Cc1ccc(Cl)c(Cl)c1,-2,95,0,-82*
CCCN(C)C[C@H]1Oc2ncc(C#Cc3ccc(OC)cc3)cc2C(=O)N([C@H](C)CO)C[C@H]1C,4,x,0,-84*
CC(C)C#Cc1ccc2c(c1)O[C@H](CN(C)C(=O)c1ccccc1)[C@@H](C)CN([C@@H](C)CO)S2(=O)=O,-1,85,-1,-61
CCn1c(SCC(=O)Nc2ccc(F)cc2F)nnc1-c1ccccc1OC,x,x,0,x
CS(=O)(=O)N(CC(=O)Nc1ccc(I)cc1)c1cccc2ccccc12,x,x,1,x
C[C@H]1CCCCO[C@H](CN(C)C(=O)c2ccncc2)[C@@H](C)CN([C@@H](C)CO)C(=O)c2cc(NC(=O)c3ccncc3)ccc2O1,1,19,x,18
COc1ccccc1C#Cc1ccc2c(c1)O[C@@H](CN(C)Cc1cncnc1)[C@@H](C)CN([C@@H](C)CO)S2(=O)=O,-2,67,-20,-64
Cc1ccc(-c2ccccc2[C@H]2[C@@H](C#N)N(C(=O)c3cccc(F)c3)[C@H]2CO)cc1,0,x,x,-91*
C[C@@H]1CN([C@H](C)CO)C(=O)c2cc(NC(=O)Nc3cccc4ccccc34)ccc2O[C@@H](C)CCCCO[C@H]1CN(C)Cc1ccc2c(c1)OCO2,-1,76,-1,-87*
C[C@H]1CN([C@@H](C)CO)S(=O)(=O)c2ccc(C#CCC3CCCC3)cc2O[C@H]1CN(C)C,x,-20,0,-60
C[C@@H]1CCCCO[C@@H](CN(C)S(=O)(=O)c2ccc(Cl)cc2)[C@@H](C)CN([C@@H](C)CO)C(=O)c2cc(NC(=O)Nc3ccc(C(F)(F)F)cc3)ccc2O1,-2,55,x,-83*
C[C@@H]1CCCCO[C@@H](CN(C)C(=O)Nc2cccc3ccccc23)[C@@H](C)CN([C@H](C)CO)C(=O)c2cc(NS(=O)(=O)c3ccc(Cl)cc3)ccc2O1,-2,32,4,-57
COc1ccc(-c2ccccc2[C@H]2[C@@H](C#N)N(C(=O)NC3CCCCC3)[C@H]2CO)cc1,-1,x,x,-90*
Cc1ccc(C)c(NC(=O)CSc2ncnc3sc4c(c23)CCC4)c1,x,x,0,x
Cc1ccc(S(=O)(=O)N(C)C[C@@H]2OCCCC[C@@H](C)Oc3ccc(NS(=O)(=O)c4ccc(Cl)cc4)cc3C(=O)N([C@H](C)CO)C[C@@H]2C)cc1,-2,74,3,-14
C[C@@H]1CN([C@H](C)CO)C(=O)c2c(c3ccccc3n2C)-c2ccccc2CO[C@H]1CN(C)C(=O)[C@H](C)c1ccccc1,-1,x,x,-84*
